# Screening data as filed in PubChem BioAssay.
# Compounds with a hit are over-represented: about 2.1% of the library has one in this group of screens.
# MT stabilize HCS: microtubule stabilizers in HeLa cells, primary screen, imaging, high-content imaging | HeLa tubulin immunostaining HCS, 24 h; share of cells brighter than vehicle mean+2SD | AID 2205, 2009 | % tubulin-high responders, % at 10 µM | actives 0.83% (n = 200,000);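 active = plate Z-score above 3 for both tubulin-high and condensed-nucleus cell shares, with cell loss under 80%, at 10 µM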;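 also: anti alpha tubulin signal scored within the nucleus-defined area of each cell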
# Autophagy mod: autophagy modulators in MEF cells, primary screen, imaging, high-content, MEF GFP-LC3 | MEF GFP-LC3 puncta imaging; test concentration mostly 10 µM | AID 463193, 2010 | actives 0.98% (n = 190,000) | calls only at 10 µM (by protocol);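 active = percentage of spot-positive cells more than 3 SD above its plate mean, without a fluorescence outlier flag or 80% toxicity; inconclusive = no clear call, values can overlap the other calls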;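 also: spot-positive cell cutoff set from DMSO-treated cells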
# Dynein transport: inhibitors of GR-EGFP nuclear translocation, primary screen, dynein cargo transport inhibitor project, imaging, high-content, 3617.4 mouse cells; z-score, hits read low; actives 0.47% (n = 220,000); test concentration mostly 20 µM; stimulated with dexamethasone, 1 µM; stronger effect = lower value;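 active = plate z-score of nuclear minus cytoplasmic receptor signal below a set negative limit, without overly bright fluorescence or cell loss, cut at about -3.5 in these data, passing the limit was not always enough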;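 also: z-score of nuclear minus cytoplasmic ring GR-EGFP intensity difference per well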
#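 Buffer or medium – tet-free medium with charcoal-stripped serum · Signal – automated 10x imaging of fixed Hoechst-stained cells · Also added – dexamethasone agonist, 1.0 µM final, for 30 min · Incubation – induction 48 h, compound 1 h, agonist 30 min · Read-out – GR-EGFP nuclear translocation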
# bCat nuc transl: modulators of beta-catenin nuclear translocation, primary screen, imaging, HeLa cells, immunofluorescence, high-content; nuclear translocation activity, % at 5 µM; actives 0.3% (n = 190,000); AID 1665, 2009;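 active = nuclear translocation activity above 50% at 5 µM, with a well cell count of 50 or more; inconclusive = wells under 50 cells across six images, flagged as toxic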;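 also: per-cell ratio of nuclear to cytoplasmic median beta-catenin stain intensity; plate controls were DMSO negative control for no effect and GSK-3 inhibitor IX positive control for full effect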
#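 System: HeLa cells, endogenous beta-catenin; compound dosing: 5 µM primary single dose, 0.1% DMSO, 0.02–20 µM confirmation series; incubation: 24 h compound exposure at 37°C, 5% CO2; signal: beta-catenin immunofluorescence imaging with DAPI; evaluation: % activation, nuclear-to-cytoplasmic median beta-catenin signal ratio per cell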
# Hsp70 act: Hsp70 transcriptional activators, primary screen, cell-based, HeLa, Hsp70 promoter luciferase, luminescence, 10 µM; HeLa Hsp70 promoter luciferase reporter; scaled: vehicle 0, proteasome-inhibitor control 100%; activation, % at 10 µM; actives 0.04% (n = 200,000); AID 1203, 2008;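 active = activation above the mean across all tested compounds plus 3 SD, cutoff set per campaign, cut at about 5.5% in these data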;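 also: 100% = MG132 at 30 µM as the positive control and 0% = DMSO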
# Dynein inh conf: dynein cargo transport inhibitors, GR-EGFP translocation, confirmation, imaging, high-content imaging, GR-EGFP cells; 3617.4 GR-EGFP nuclear translocation imaging, dexamethasone-induced; calls only at 20 µM; actives 69% (n = 1,000); shares compounds with Dynein transport;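 active = inhibition of receptor movement into the nucleus at or above a set limit in both runs, with normal cell brightness and cell count; inconclusive = limit reached in only one run, brightness and count normal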;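 also: dexamethasone at 1 µM final in well for 30 min; nuclear minus cytoplasmic GR-EGFP mean intensity difference in channel 2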
# * = called active by the depositor; i = inactive; ? = inconclusive; . = not tested or not shown; + = active, no number.
SMILES,MT stabilize HCS,Autophagy mod,Dynein transport,bCat nuc transl,Hsp70 act,Dynein inh conf
CCOc1ccc2noc3c2c1C(=O)c1ccccc1-3,5.6,i,-7.5*,-0.5,0.0,+
CCOc1cc(/C=C\[N+](=O)[O-])ccc1OCC(=O)N1CCOCC1,2.7,i,-5.67*,1.1,-0.1,+
CCCS(=O)(=O)c1nnnn1-c1cccc(OC)c1,2.1,i,-5.5*,9.2,0.0,+
O=C(CN1CCN(S(=O)(=O)c2ccccc2[N+](=O)[O-])CC1)NC(=O)NCc1ccco1,2.8,i,-3.63*,-3.5,0.4,i
COc1ccc(CCNc2nc(-c3ccco3)cc(C(F)(F)F)n2)cc1OC,3.5,i,-1.16,-0.1,0.4,.
CN=c1scc(-c2cccs2)n1/N=C/c1ccc(O)c(O)c1O,7.0,i,-3.64*,0.0,-0.5,?
Cn1c(=O)c(NCCc2ccccc2)c2c3c(cccc31)C(=O)c1ccccc1-2,2.6,?,-5.14*,-7.4,-0.4,+
COc1cccc2c(SCC(=O)N/N=C/c3ccc(O)cc3O)cc(C)nc12,3.2,i,-0.155,-1.9,-0.2,.
Cc1nn(-c2ccccc2)c(C)c1/C=N/NC(=O)c1cnccn1,.,.,-0.552,-1.0,.,.
COc1ccc(NC(=S)NC(NC(C)=O)C(Cl)(Cl)Cl)c([N+](=O)[O-])c1 (stereo not drawn),3.2,i,-0.623,-0.4,-0.2,.
O=C(NC(NC(=S)Nc1ccccc1C(=O)O)C(Cl)(Cl)Cl)c1cccc([N+](=O)[O-])c1 (stereo not drawn),1.8,i,-0.719,1.5,0.2,.
O=C(NCc1cccs1)c1cc(-c2ccncc2)nc2ccc(Br)cc12,3.2,i,0.114,1.6,-0.5,.
COC(=O)c1cc(=O)n(Cc2ccco2)c(=Nc2ccc(F)c(Cl)c2)s1,17.6,i,-3.88*,.,-0.2,+
O=[N+]([O-])c1cc([N+](=O)[O-])c2cccnc2c1Oc1ccccc1O,3.6,i,-4.38*,0.4,-0.1,+
